Laboratory results from PMC3178989 (Indian Journal of Pharmaceutical Sciences, 2010).
Values after ≈ are worked out from the molar mass of the structure shown.

Key:
mock-infected MT-4 cells = experiment: Cytotoxicity for mock-infected MT-4 cells; type: cell-based; settings: MTT, printed in both strain rows
Procedure, shortened: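 Mock-infected MT-4 cells were grown in RPMI 1640 with 10% heat-inactivated FCS, 2 mM glutamine, 0.1% sodium bicarbonate and 20 µg/ml gentamicin. Cells (6×10^5 cells/ml) were exposed to test compound, and viability was measured by MTT to derive the 50% cytotoxic concentration. A reference drug was tested the same way.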

[1] = test system: Herpes simplex virus-2 (G); experiment: microbe, parasite or virus in culture; type: cell-based; settings: Human alphaherpesvirus 2, read-out: EC50 Herpes simplex virus-2 (G)
HIV-2(ROD) = experiment: Inhibition of HIV-2 induced cytopathic effect in MT-4 cells; type: cell-based; settings: for EC50: MT4, 120 h, read-out: IC50a (50% effective concentration, 50% protection of MT-4 cells against the cytopathic effect of HIV)
Procedure, shortened: (§1)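 MT-4 cells were kept in RPMI 1640 with 10% heat-inactivated FCS, 2 mM glutamine, 0.1% sodium bicarbonate and 20 µg/ml gentamicin. Virus stocks (HIV-1 IIIB/LAI, HIV-2 ROD) were grown and titred in MT-4 cells and stored at -70°. 100-300 CCID50 were added to cells at 6×10^5 cells/ml with test compound, then incubated 5 d at 37°. Protection from cytopathic effect was read as viable cells by MTT. A reference drug was run alike.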

[2] = test system: Herpes simplex virus-1 (KOS); experiment: microbe, parasite or virus in culture; type: cell-based; settings: for EC50: Human alphaherpesvirus 1, read-out: EC50 Herpes simplex virus-1 (KOS)
HEL cultures = settings: microscopically detectable alteration of normal cell morphology
Vaccinia virus = experiment: microbe, parasite or virus in culture; type: cell-based; settings: for EC50: Orthopoxvirus vaccinia, read-out: EC50 Vaccinia virus
[3] = test system: Herpes simplex virus-1 TK- KOS ACVr; experiment: microbe, parasite or virus in culture; type: cell-based; settings: Human alphaherpesvirus 1, read-out: EC50 Herpes simplex virus-1 TK- KOS ACVr
HIV-1(IIIB) = experiment: Inhibition of HIV-1 induced cytopathic effect in MT-4 cells; type: cell-based, Human immunodeficiency virus-1; settings: strain IIIB, 5 d, MTT
Procedure, shortened: as §1

SMILES | IC50b (50% cytotoxic concentration, reduces viability of mock-infected MT-4 cells by 50%) (mock-infected MT-4 cells) [µg/mL] | EC50 [1] [µg/mL] | EC50 (HIV-2(ROD)) [µg/mL] | EC50 [2] [µg/mL] | Minimum cytotoxic concentration (HEL cultures) [µg/mL] | EC50 (Vaccinia virus) [µg/mL] | EC50 [3] [µg/mL] | IC50a (50% effective concentration, 50% protection of MT-4 cells against the cytopathic effect of HIV) (HIV-1(IIIB)) [µg/mL] | IC50a (50% effective concentration, 50% protection of MT-4 cells against the cytopathic effect of HIV) (HIV-2(ROD); strain ROD, MT-4 cells, 5 d, MTT) [µg/mL] | EC50 Herpes simplex virus-1 (KOS) ([2]; HEL cultures, reduces virus-induced cytopathogenicity by 50 %) | EC50 Vaccinia virus (Vaccinia virus)
O=C(O)c1ccccc1-n1c(-c2ccccc2)nc2ccccc2c1=O [AA1, 2-(4-oxo-2-phenyl-4H-quinazolin-3-yl)-benzoic acid] | >125 | 58 (≈ 169 µM) | > 125 | 100 (≈ 292 µM) | >100 | > 100 | – | – | – | – | –
O=C(O)c1cc(Br)ccc1-n1c(-c2ccccc2)nc2ccccc2c1=O [AA2, 5-Bromo-2-(4-oxo-2-phenyl-4H-quinazolin-3-yl)-benzoic acid] | 88.20 | 58 (≈ 138 µM) | > 88.2 | 50 (≈ 119 µM) | >100 | 100 (≈ 237 µM) | 58 (≈ 138 µM) | – | – | – | –
O=C(O)c1cc(Br)cc(Br)c1-n1c(-c2ccccc2)nc2ccccc2c1=O [AA3, 3,5-dibromo-2-(4-oxo-2-phenyl-4H-quinazolin-3-yl)-benzoic acid] | >125 | 100 (≈ 200 µM) | > 125 | 50 (≈ 100 µM) | >100 | 100 (≈ 200 µM) | 100 (≈ 200 µM) | – | – | – | –
Cc1cn([C@H]2C[C@H](N=[N+]=[N-])[C@@H](CO)O2)c(=O)[nH]c1=O [AZT, reference compound] | 65.90 | – | – | – | – | – | – | 0.0012 | 0.00062 | – | –
O=c1[nH]c(=O)n([C@H]2C[C@H](O)[C@@H](CO)O2)cc1/C=C/Br [Brivudin, reference compound] | – | 22 (≈ 66 µM) | – | 0.04 (≈ 0.12 µM) | – | 6 (≈ 18 µM) | 10 (≈ 30 µM) | – | – | – | –
Nc1ccn(C[C@@H](CO)OCP(=O)(O)O)c(=O)n1 [Cidofovir, reference compound] | – | 0.8 (≈ 2.87 µM) | – | 0.8 (≈ 2.87 µM) | – | 10 (≈ 35.8 µM) | 1 (≈ 3.58 µM) | – | – | – | –
O=C(O)c1ccccc1-n1c(-c2ccccc2)nc2c(Br)cc(Br)cc2c1=O [DBR1, 2-(6,8-Dibromo-4-oxo-2-phenyl-4H-quinazolin-3-yl)-benzoic acid] | 83.15 | 50 (≈ 100 µM) | > 83.2 | 58 (≈ 116 µM) | >100 | 100 (≈ 200 µM) | 100 (≈ 200 µM) | – | – | – | –
O=C(O)c1cc(Br)ccc1-n1c(-c2ccccc2)nc2c(Br)cc(Br)cc2c1=O [DBR2, 5-Bromo-2-(6,8-dibromo-4-oxo-2-phenyl-4H-quinazolin-3-yl)-benzoic acid] | 64.18 | > 20 | > 64.2 | > 20 | 100 | > 20 | > 20 | – | – | – | –
O=C(O)c1cc(Br)cc(Br)c1-n1c(-c2ccccc2)nc2c(Br)cc(Br)cc2c1=O [DBR3, 3,5-Dibromo-2-(6,8-dibromo-4-oxo-2-phenyl-4H-quinazolin-3-yl)-benzoic acid] | >125 | > 100 | > 125 | > 100 | >100 | > 100 | > 100 | – | – | – | –
O=C(O)c1ccccc1-n1c(-c2ccccc2)nc2ccc(Br)cc2c1=O [MBR1, 2-(6-Bromo-4-oxo-2-phenyl-4H-quinazolin-3-yl)-benzoic acid] | >125 | > 20 | > 125 | > 20 | 100 | > 20 | > 20 | – | – | – | –
O=C(O)c1cc(Br)ccc1-n1c(-c2ccccc2)nc2ccc(Br)cc2c1=O [MBR2, 5-Bromo-2-(6-bromo-4-oxo-2-phenyl-4H-quinazolin-3-yl)-benzoic acid] | 60.40 | 12 (≈ 24 µM) | > 60.4 | 12 (≈ 24 µM) | 100 | 12 (≈ 24 µM) | – | – | – | distinct antiviral activity | distinct antiviral activity
NC(=O)c1ncn([C@@H]2O[C@H](CO)[C@@H](O)[C@H]2O)n1 [Ribavirin, reference compound] | – | > 250 | – | > 250 | – | > 250 | > 250 | – | – | – | –
